Activity calls are given as the source filed them. The rule behind the calls is not given here.
Experiments:
NCI-H187 = assay: Cytotoxicity against human NCI-H187 cells by resazurin microplate assay; format: functional, cell-based
Method in brief: (§1)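 Resazurin microplate assay on human cancer lines: KB (oral epidermoid carcinoma), MCF-7 (breast cancer) and NCI-H187 (small-cell lung cancer). IC50 values were read from the assay, with doxorubicin hydrochloride as the reference standard.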

KB [1] = assay: Cytotoxicity against human KB cells by resazurin microplate assay; format: functional, cell-based; method in brief: as §1
MCF7 [2] = assay: Cytotoxicity against human MCF7 cells by resazurin microplate assay; format: functional, cell-based; method in brief: as §1
Plasmodium falciparum = assay: Antimalarial activity against multidrug-resistant Plasmodium falciparum K1 by microculture radioisotope technique; format: functional, organism-based
[3] = tested on: Mycobacterium tuberculosis; assay: Antimycobacterial activity against Mycobacterium tuberculosis H37Ra by GFPMA assay; format: functional, organism-based
MCF7 [4] = assay: Cytotoxicity against human MCF7 cells at 50 ug/ml by resazurin microplate assay; format: functional, cell-based
Method in brief: (§2)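 Single-concentration test at 50 µg/mL (119 µM) by resazurin microplate assay on human KB (oral epidermoid carcinoma) or MCF-7 (breast cancer) cells, with doxorubicin hydrochloride as the reference standard.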

KB [5] = assay: Cytotoxicity against human KB cells at 50 ug/ml by resazurin microplate assay; format: functional, cell-based; method in brief: as §2
Vero = assay: Cytotoxicity against african freen monkey Vero cells by green fluorescent protein microplate assay; conditions: Chlorocebus sabaeus

CCC(/C=C/C=C/C=C/C(=O)c1c(O)c([C@]2(O)CC[C@@H](O)CC2)c[nH]c1=O)CO (stereo not given in full)
Activity (NCI-H187): inactive | Activity (KB [1]): inactive | Activity (MCF7 [2]): inactive

C[C@H]1[C@@H](O)O[C@@H]2O[C@@]3(C)CC[C@H]4[C@H](C)CC[C@@H]1[C@@]24OO3 [ARTENIMOL]
IC50 (Plasmodium falciparum): 0.004 µM

COc1cccc2c1C(=O)c1c(O)c3c(c(O)c1C2=O)C[C@@](O)(C(=O)CO)C[C@@H]3O[C@H]1C[C@H](N)[C@H](O)[C@H](C)O1 [DOXORUBICIN]
IC50 (NCI-H187): 0.098 µM | IC50 (KB [1]): 0.37 µM

CCC(/C=C/C=C/C=C/C(=O)c1c(O)c([C@]2(O)CC[C@@H](O)CC2)cn(O)c1=O)CO (stereo not given in full) [TORRUBIELLONE A]
IC50 (Plasmodium falciparum): 8.1 µM | Activity [3]: inactive | Activity (MCF7 [4]): inactive | Activity (KB [5]): inactive | IC50 (NCI-H187): 69 µM | IC50 (Vero): 87 µM

CCC(/C=C/C=C/C=C/C(O)=C1\C(=O)NC(Cc2ccc(O)cc2)C1=O)CO (stereo not given) [TORRUBIELLONE D]
Activity (NCI-H187): inactive | IC50 (KB [1]): 44 µM | Activity (MCF7 [2]): inactive

Reference: ChEMBL document CHEMBL1649361, “Pyridone and tetramic acid alkaloids from the spider pathogenic fungus Torrubiella sp. BCC 2165” (J Nat Prod, 2010)
